Measured values taken from ChEMBL document CHEMBL3352425, “Development of αGlcN(1↔1)αMan-based lipid A mimetics as a novel class of potent Toll-like receptor 4 agonists” (J Med Chem, 2014).
Activity calls are given as the source filed them. No cut-off for these calls is given here.

Legend:
THP-1 [1] = experiment: Induction of TNFalpha expression in human THP1 cells after 18 hrs by ELISA; assay type: functional, cell-based
How it was run: (§1)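 THP-1 cells in RPMI-1640 with 2 mM L-glutamine, antibiotics, 10% FCS; 10⁵ cells/well differentiated with 200 nM TPA for 24 h. Non-adherent cells washed off, 1 h recovery, then stimulated 18 h at indicated concentrations; E. coli Re-LPS or O111:B4 LPS as reference. DMSO stocks diluted in medium, final DMSO ≤0.01%. Supernatants assayed by ELISA.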

[2] = Induction of IL-6 level in C57BL/6J mouse BMDM at 1 nM after 16 hrs by ELISA; assay type: functional
How it was run: (§2)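 C57BL/6J bone marrow cells were differentiated 6 days with 40 ng/mL M-CSF in RPMI with 20% FBS, then seeded at 1 × 10⁶ cells/mL in RPMI with 10% FBS. After 24 h, cells were stimulated for 16 h, with nM concentrations based on compound MW. Supernatant cytokines were measured by ELISA.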

[3] = biological target: Toll-like receptor 4 (Homo sapiens) (UniProt O00206); experiment: Agonist activity at human TLR4 in human THP1 cells assessed as induction of MyD88 signaling after 18 hrs by ELISA; assay type: cell-based; details: THP-1
How it was run: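 THP-1 cells were seeded at 10⁵ per well and differentiated to macrophage-like cells with 200 nM TPA for 24 h. Non-adherent cells were washed off, and the remainder rested 1 h in fresh complete RPMI with 10% FCS. Cells were then stimulated for 18 h, and TNF-α, IL-8 and MCP-1 in the supernatants were measured by ELISA.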

THP-1 [4] = experiment: Induction of IL8 expression in human THP1 cells after 18 hrs by ELISA; assay type: functional, cell-based; how it was run: as §1
[5] = Cytotoxicity against human DC by propidium iodide staining
How it was run: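 Immature monocyte-derived DCs were stimulated with compound across a wide concentration range, and cytotoxicity was assessed by propidium iodide staining.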

[6] = Induction of TNFalpha level in C57BL/6J mouse BMDM at 1 nM after 16 hrs by ELISA; assay type: functional; how it was run: as §2
THP-1 [7] = experiment: Induction of MCP1 expression in human THP1 cells after 18 hrs by ELISA; assay type: functional, cell-based; how it was run: as §1
Homo sapiens [8] = organism: Homo sapiens; experiment: Induction of IL10 release in human DC at 1 ng/ml by Luminex
[9] = biological target: Toll-like receptor 4 (Homo sapiens) (UniProt O00206); experiment: Agonist activity at human TLR4 expressed in HEK293 cells coexpressed with human MD2/CD14 assessed as activation of NFkappaB signaling at 10 ng/ml after 20 to 24 hrs by NFkappaB reporter assay; assay type: cell-based
How it was run: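 HEK-Blue hTLR4 cells (HEK293 co-transfected with hTLR4/MD-2/CD14), 25000 per well, were stimulated with compound diluted in DMEM with 10% FCS (final DMSO ≤0.005–0.01%) for 20–24 h at 37 °C, 5% CO2. Secreted SEAP in the supernatant was read with QUANTI-Blue at 650 nm. Data were pooled from n = 3 independent experiments, SEM.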

[10] = Induction of human DC maturation assessed as upregulation of MHC class 1 at 10 ng/ml after 24 hrs by flow cytometry; assay type: functional
Homo sapiens [11] = organism: Homo sapiens; experiment: Induction of TNFalpha release in human DC at 1 ng/ml by Luminex
Homo sapiens [12] = organism: Homo sapiens; experiment: Induction of IL6 release in human DC at 1 ng/ml by Luminex
Homo sapiens [13] = organism: Homo sapiens; experiment: Induction of IL12 release in human DC at 1 ng/ml by Luminex
[14] = Induction of human DC maturation assessed as upregulation of CD86 at 10 ng/ml after 24 hrs by flow cytometry; assay type: functional
[15] = Induction of human DC maturation assessed as upregulation of MHC class 2 at 10 ng/ml after 24 hrs by flow cytometry; assay type: functional
BMDM = experiment: Induction of IL-6 level in C57BL/6J mouse BMDM after 16 hrs by ELISA; assay type: functional
How it was run: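 Bone marrow flushed from femur and tibia, erythrocytes lysed (0.88% ammonium chloride, 15 min, 37 °C), differentiated 6 days in RPMI/20% FBS with 40 ng/mL M-CSF. Replated at 1 × 10⁶ cells/mL in RPMI/10% FBS, stimulated after 24 h for 16 h. Nanomolar doses calculated from MW. DMSO stocks diluted in medium, final DMSO ≤0.01%. Supernatant IL-6 by ELISA.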

Sequence of Toll-like receptor 4 (Homo sapiens) (O00206 whole entry): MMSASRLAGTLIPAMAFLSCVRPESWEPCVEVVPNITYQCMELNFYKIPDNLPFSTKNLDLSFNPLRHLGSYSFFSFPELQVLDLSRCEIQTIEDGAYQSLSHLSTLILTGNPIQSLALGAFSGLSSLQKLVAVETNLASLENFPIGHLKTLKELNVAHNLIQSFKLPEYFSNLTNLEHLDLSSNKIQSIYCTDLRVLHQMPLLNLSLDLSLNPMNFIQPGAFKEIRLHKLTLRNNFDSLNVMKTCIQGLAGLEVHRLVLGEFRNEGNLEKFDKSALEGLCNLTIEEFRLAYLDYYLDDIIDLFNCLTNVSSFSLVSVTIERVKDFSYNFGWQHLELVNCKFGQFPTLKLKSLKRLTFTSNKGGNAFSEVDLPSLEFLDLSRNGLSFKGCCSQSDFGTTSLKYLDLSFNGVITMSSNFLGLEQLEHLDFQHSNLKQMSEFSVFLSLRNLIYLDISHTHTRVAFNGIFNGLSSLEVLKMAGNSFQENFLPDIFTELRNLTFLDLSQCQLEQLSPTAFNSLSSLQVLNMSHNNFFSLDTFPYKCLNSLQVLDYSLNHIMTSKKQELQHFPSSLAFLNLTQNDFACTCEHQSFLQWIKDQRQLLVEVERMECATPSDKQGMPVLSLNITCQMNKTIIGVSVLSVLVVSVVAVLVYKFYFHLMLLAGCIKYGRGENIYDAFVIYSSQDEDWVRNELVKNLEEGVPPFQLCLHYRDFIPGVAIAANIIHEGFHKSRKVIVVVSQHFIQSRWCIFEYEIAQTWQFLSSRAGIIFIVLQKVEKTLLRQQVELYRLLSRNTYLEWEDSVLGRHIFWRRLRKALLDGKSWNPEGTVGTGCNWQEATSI

Compound: CCCCCCCCCCCCCC(=O)O[C@H](CCCCCCCCCCC)CC(=O)O[C@@H]1[C@@H](NC(=O)C[C@@H](CCCCCCCCCCC)OC(=O)CCCCCCCCCCC)[C@@H](O[C@H]2O[C@H](COP(=O)(O)O)[C@@H](OC(=O)C[C@H](CCCCCCCCCCC)OC(=O)CCCCCCCCC)[C@H](O)[C@@H]2OC)O[C@H](CO)[C@H]1OP(=O)(O)O
- Activity (THP-1 [1]): Dose-dependent effect
- Activity [2]: 1500 pg/mL
- Activity [3]: Active
- Activity (THP-1 [4]): Dose-dependent effect
- Activity [5]: Non-toxic
- Activity [6]: 4000 pg/mL
- Activity (THP-1 [7]): Active

Compound: CCCCCCCCCCCCCC(=O)O[C@H](CCCCCCCCCCC)CC(=O)N[C@H]1[C@H](OC[C@H]2O[C@H](OP(=O)(O)O)[C@H](NC(=O)C[C@H](O)CCCCCCCCCCC)[C@@H](OC(=O)C[C@H](O)CCCCCCCCCCC)[C@@H]2O)O[C@H](CO)[C@@H](OP(=O)(O)O)[C@@H]1OC(=O)C[C@@H](CCCCCCCCCCC)OC(=O)CCCCCCCCCCCCC
- Activity [6]: 2000 pg/mL

Compound: CCCCCCCCCCCCCC(=O)O[C@H](CCCCCCCCCCC)CC(=O)O[C@@H]1[C@@H](NC(=O)C[C@@H](CCCCCCCCCCC)OC(=O)CCCCCCCCCCC)[C@@H](O[C@H]2O[C@H](COP(=O)(O)O)[C@@H](OC(=O)C[C@H](CCCCCCCCCCC)OC(=O)CCCCCCCCCCC)[C@H](O)[C@@H]2OC)O[C@H](CO)[C@H]1OP(=O)(O)O
- Activity (THP-1 [1]): Dose-dependent effect
- Activity (Homo sapiens [8]): Active
- Activity [2]: 1500 pg/mL
- Activity [3]: Active
- Activity [9]: Active
- Activity (THP-1 [4]): Dose-dependent effect
- Activity [5]: Non-toxic
- Activity [10]: Active
- Activity (Homo sapiens [11]): Active
- Activity (Homo sapiens [12]): Active
- Activity [6]: 4000 pg/mL
- Activity (Homo sapiens [13]): Active
- Activity [14]: Active
- Activity [15]: Active
- Activity (THP-1 [7]): Active

Compound: CCCCCCCCCCCCCC(=O)O[C@H](CCCCCCCCCCC)CC(=O)O[C@@H]1[C@@H](NC(=O)C[C@@H](CCCCCCCCCCC)OC(=O)CCCCCCCCCCC)[C@@H](O[C@H]2O[C@H](CO)[C@@H](OC(=O)C[C@H](CCCCCCCCCCC)OC(=O)CCCCCCCCCCC)[C@H](O)[C@@H]2OC)O[C@H](CO)[C@H]1OP(=O)(O)O
- Activity (THP-1 [1]): inactive
- Activity (Homo sapiens [8]): inactive
- Activity (THP-1 [4]): inactive
- Activity [5]: Non-toxic
- Activity (Homo sapiens [11]): inactive
- Activity (Homo sapiens [12]): inactive
- Activity [6]: 500 pg/mL
- Activity (Homo sapiens [13]): inactive
- Activity (BMDM): Dose-dependent effect
- Activity (THP-1 [7]): inactive
